Measurements taken from ChEMBL document CHEMBL1126297, “Synthesis and evaluation of analogues of (Z)-1-(4-methoxyphenyl)-2-(3,4,5-trimethoxyphenyl)ethene as potential cytotoxic and antimitotic agents” (J Med Chem, 1992).

What was measured:
Assay type in all cases: functional
MLM = assay: Cytotoxicity against human MLM melanoma cell line.; details: read-out: ED50 (the source's name)
Procedure, shortened: (§1)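 MTT colorimetric assay run in the Purdue Cell Culture Laboratory. Poorly water-soluble compounds were serially diluted in DMSO and added as 0.5 μL aliquots per well. Cells were incubated with compound for 6 days before MTT was added. […] The reported ED50 is the mean of two determinations.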

A549 = assay: Compound was evaluated for cytotoxicity against human A-549 non-small cell lung cancer cell line.; details: read-out: ED50 (the source's name); procedure, shortened: as §1
HT-29 = assay: Cytotoxicity against human HT-29 colon cell line.; details: read-out: ED50 (the source's name); procedure, shortened: as §1
SK-MEL-5 = assay: Compound was evaluated for cytotoxicity against human SKMEL-5 melanoma cell line.; details: read-out: ED50 (the source's name); procedure, shortened: as §1
MCF7 = assay: Cytotoxicity against human MCF-7 breast cancer cell line.; details: read-out: ED50 (the source's name); procedure, shortened: as §1
Bos taurus = species: Bos taurus; assay: Inhibition of tubulin polymerization
Procedure, shortened: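 Bovine brain tubulin, purified to electrophoretic homogeneity, was preincubated at 37 °C with a range of compound concentrations and then chilled on ice. GTP was added and polymerization followed at 37 °C by turbidity at 350 nm. Extent was read at 20 min against two controls per experiment, and IC50 was determined graphically. Actives were run in ≥3 independent assays, inactives (IC50 > 40 μM) in ≥2.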

Structure (SMILES)	EC50 (MLM) [µM]	EC50 (A549) [nM]	EC50 (HT-29) [nM]	EC50 (SK-MEL-5) [nM]	EC50 (MCF7) [µM]	IC50 (Bos taurus) [µM]
COc1ccc(Cc2cc(OC)c(OC)c(OC)c2)cc1	1.3	1500	1300	1200	1.9	15
COc1ccc(C(C#N)Cc2cc(OC)c(OC)c(OC)c2)cc1 (stereo not drawn)	21.1	11500	9400	6400	14.3	> 40
CCN(CC)CCOC(=O)/C(=C/c1cccc(OC)c1)c1cc(OC)c(OC)c(OC)c1	> 25	7700	> 25000	6700	10.4	> 40
COc1ccc(CC2c3cc(OC)c(OC)c(OC)c3CCN2C)cc1 (stereo not drawn)	> 25	11400	9700	8800	22.7	> 40
CCOc1ccc(CCc2cc(OC)c(OC)c(OC)c2)cc1	0.27	190	180	170	0.19	10
COc1ccc2cc3n(c(=O)c2c1)CCc1c-3cc(OC)c(OC)c1OC	> 25	> 25000	> 25000	> 25000	> 25	> 40
CCN(CC)CCOC(=O)/C(=C/c1ccc(OC)cc1)c1cc(OC)c(OC)c(OC)c1	> 25	1800	2800	2700	2.1	> 40
COc1ccc(/C(=C\c2cc(OC)c(OC)c(OC)c2)C(=O)O)cc1	> 25	5200	5900	2300	1.9	> 40
COc1cc(/C=C\c2ccc(C)cc2)cc(OC)c1OC	0.0066	0.94	2.3	0.83	0.024	2
COc1cc(/C=C\c2ccc(C(C)C)cc2)cc(OC)c1OC	–	–	2400	–	1.4	12
COc1ccc(/C=C/c2ccc(OC)c(OC)c2)cc1	> 25	11700	> 25000	> 25000	> 25	> 40
COc1ccc(C(=O)c2c3cc(OC)c(OC)c(OC)c3cc[n+]2C)cc1	> 25	> 25000	> 25000	> 25000	> 25	> 40
COc1cc(/C=C/c2ccc(C(C)(C)C)cc2)cc(OC)c1OC	> 25	> 25000	> 25000	> 25000	> 25	> 40
COc1ccc(C(=O)c2cc(OC)c(OC)c(OC)c2)cc1	1.3	1100	1300	1200	1.5	7.4
COc1ccc(CCc2cc(OC)c(OC)c(OC)c2)cc1	1.8	1800	2500	1400	1.6	7.9
COc1ccc(/C=C\c2cc(OC)c(OC)c(OC)c2)cc1	1.6	–	2600	2600	–	2.5
COc1cc2ccc3c(OC)cccc3c2c(OC)c1OC	> 25	> 25000	9300	12000	14.6	> 40
COc1ccc2c(ccc3cc(OC)c(OC)c(OC)c32)c1	> 25	> 25000	> 25000	> 25000	> 25	> 40
COC(=O)/C(=C/c1ccc(OC)cc1)c1cc(OC)c(OC)c(OC)c1	9.6	1100	500	6400	2	> 40
COc1cccc(/C=C(/C(=O)O)c2cc(OC)c(OC)c(OC)c2)c1	> 25	25	120	50	> 25	> 40
CCCOc1ccc(/C=C\c2cc(OC)c(OC)c(OC)c2)cc1	0.065	39	28	14	0.66	6
COc1ccc2c(c1)CN1CCc3c(cc(OC)c(OC)c3OC)C1C2 (stereo not drawn)	> 25	> 25000	> 25000	> 25000	> 25	> 40
COc1ccc(C2Cc3cc(OC)c(OC)c(OC)c3C2)cc1 (stereo not drawn)	> 25	> 25000	12800	19500	> 25	> 40
COc1ccc(C(=O)c2nccc3c(OC)c(OC)c(OC)cc23)cc1	> 25	> 25000	> 25000	> 25000	> 25	> 40

Structure (SMILES)	EC50 (MLM) [µM]	EC50 (A549) [nM]	EC50 (HT-29) [nM]	EC50 (SK-MEL-5) [nM]	EC50 (MCF7) [µM]	IC50 (Bos taurus) [µM]
COc1cc(/C=C/c2ccc(SC)cc2)cc(OC)c1OC	7.3	470	83	280	0.059	> 40
COc1cc(CCc2ccc(OCCN(C)C)cc2)cc(OC)c1OC	> 25	> 25000	9800	11400	10.3	> 40
COc1cc(/C=C/c2ccc(C(C)C)cc2)cc(OC)c1OC	> 25	9800	6800	11100	18.4	> 40
COc1cc(CCc2ccc(C)cc2)cc(OC)c1OC	1.4	180	100	270	0.22	21
COC(=O)/C(=C/c1cccc(OC)c1)c1cc(OC)c(OC)c(OC)c1	15.5	1300	700	1500	1.3	> 40
COC(=O)C(Cc1cc(OC)c(OC)c(OC)c1)c1ccc(OC)cc1 (stereo not drawn)	> 25	> 25000	> 25000	> 25000	> 25	> 40
COc1ccc(/C=C\c2cc(OC)c(OCc3ccccc3)c(OC)c2)cc1	> 25	1040	950	610	1.92	> 40
COc1ccc2ccc3cc(OC)c(OC)c(OC)c3c2c1	> 25	> 25000	1100	12500	> 25	> 40
COc1cc2ccc3cccc(OC)c3c2c(OC)c1OC	21.4	5700	1900	1300	1.8	> 40
COc1ccc(/C=C\c2cc(OC)c(OC(C)=O)c(OC)c2)cc1	> 25	21500	8700	600	> 25	24
CNC(=O)/C(=C/c1ccc(OC)cc1)c1cc(OC)c(OC)c(OC)c1	93	2400	2600	2400	5	35
COc1ccc(/C=C/c2cc(OC)c(OC(C)=O)c(OC)c2)cc1	21	16400	11700	10200	19.4	> 40
COc1ccc(/C=C/c2cc(OC)c(OCc3ccccc3)c(OC)c2)cc1	> 25	> 25000	17800	> 25000	> 25	> 40
COc1cc(/C=C\c2ccc(C(C)(C)C)cc2)cc(OC)c1OC	4.32	1020	880	210	1.57	> 40
CCOc1ccc(/C=C\c2cc(OC)c(OC)c(OC)c2)cc1	–	1600	1800	2500	9.6	2.7
COc1cc(/C=C\c2ccc(SC)cc2)cc(OC)c1OC	0.0033	0.19	0.0018	0.004	0.0054	6.2
CCNC(=O)/C(=C/c1ccc(OC)cc1)c1cc(OC)c(OC)c(OC)c1	> 25	3400	1800	7050	3.7	> 40
COc1ccc(C(O)c2cc(OC)c(OC)c(OC)c2)cc1 (stereo not drawn)	16.8	1500	1200	1500	1.9	> 40
COc1ccc(C(Cc2cc(OC)c(OC)c(OC)c2)C(=O)O)cc1 (stereo not drawn)	> 25	14300	9400	7400	> 25	> 40
CCCOc1ccc(CCc2cc(OC)c(OC)c(OC)c2)cc1	15	7200	6400	6700	3.9	> 40
COc1ccc(/C=C(/C(=O)O)c2cc(OC)c(OC)c(OC)c2)cc1	> 25	13900	8400	9100	12.8	> 40
CCOc1ccc(/C=C/c2cc(OC)c(OC)c(OC)c2)cc1	–	–	1490	1170	7.5	> 40
COc1ccc(/C=C\c2cc(OC)c(OC)c(OC)c2)cc1O [COMBRETASTATIN A4]	0.00043	0.32	10	0.14	0.0056	–
